ChEMBL document CHEMBL4689842, “EUbOPEN Chemogenomics Library wave 1” (2021)

Key:
Format in all cases: toxicity, cell-based
Fibroblast [1] = assay: Multiplex assay against human fibroblast
Procedure, shortened: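 Phenotypes for tubulin, mitochondrial mass and membrane permeability are expressed as per cents of healthy-nucleus cells. Cells were stained live at seeding with Hoechst33342, BioTracker Green Microtubule Cytoskeleton Dye, MitoTracker Red and Annexin V Alexa Fluor 680, then imaged after compound addition on a CQ1 microscope at 37°C and 5% CO2. Machine-learning gating in CellPathfinder separated Hoechst high-intensity objects from normal cells, divided normal cells by nuclear state (healthy, pyknosed, fragmented) and divided pyknosed cells into mitotic or apoptotic.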

U2OS = assay: Incucyte cell viability with U2OS; settings: human, 10 µM, compound concentration 10 uM; also: filed as whole numbers so only -1 and 0 and 1 occur
Fibroblast [2] = assay: Incucyte cell viability with human fibroblast; settings: 10 µM, compound concentration 10 uM; also: filed as whole numbers so only -1 and 0 and 1 occur
[3] = 12 h, 1 µM, compound concentration 1 uM, replicate 1
[4] = 12 h, 1 µM, compound concentration 1 uM, replicate 2
[5] = 12 h, 10 µM, compound concentration 10 uM, replicate 1
[6] = 12 h, 10 µM, compound concentration 10 uM, replicate 2
[7] = 24 h, 1 µM, compound concentration 1 uM, replicate 1
[8] = 24 h, 1 µM, compound concentration 1 uM, replicate 2
[9] = 24 h, 10 µM, compound concentration 10 uM, replicate 1
[10] = 24 h, 10 µM, compound concentration 10 uM, replicate 2
[11] = 48 h, 1 µM, compound concentration 1 uM, replicate 1
[12] = 48 h, 1 µM, compound concentration 1 uM, replicate 2
[13] = 48 h, 10 µM, compound concentration 10 uM, replicate 1
[14] = 48 h, 10 µM, compound concentration 10 uM, replicate 2
[15] = 6 h, replicate number 1, timepoint 6 hours
[16] = 12 h, replicate number 1, timepoint 12 hours
[17] = 18 h, replicate number 1, timepoint 18 hours
[18] = 24 h, replicate number 1, timepoint 24 hours

Cl.NC[C@@H]1O[C@H](C23CC4CC(CC(C4)C2)C3)Cc2c1ccc(O)c2O
Population Apoptotic (%) (Fibroblast [1]; [3]): 60%
Population Fragmented Nuclei (%) (Fibroblast [1]; [3]): 28%
Population Healthy Nuclei (%) (Fibroblast [1]; [3]): 51%
Population Hoechst High Intensity Objects (%) (Fibroblast [1]; [3]): 12%
Population Membrane Permeable-Phenotype (%) (Fibroblast [1]; [3]): 16%
Population Mitochondria Different-Phenotype (%) (Fibroblast [1]; [3]): 1%
Population Mitotic Cells (%) (Fibroblast [1]; [3]): 40%
Population Normal (%) (Fibroblast [1]; [3]): 87%
Population Pyknosed Nuclei (%) (Fibroblast [1]; [3]): 20%
Population Tubulin-Different-Phenotype (%) (Fibroblast [1]; [3]): 24%
Total Cell Count (Fibroblast [1]; [3]): 171
Population Apoptotic (%) (Fibroblast [1]; [4]): 0%
Population Fragmented Nuclei (%) (Fibroblast [1]; [4]): 6%
Population Healthy Nuclei (%) (Fibroblast [1]; [4]): 91%
Population Hoechst High Intensity Objects (%) (Fibroblast [1]; [4]): 3%
Population Membrane Permeable-Phenotype (%) (Fibroblast [1]; [4]): 2%
Population Mitochondria Different-Phenotype (%) (Fibroblast [1]; [4]): 9%
Population Mitotic Cells (%) (Fibroblast [1]; [4]): 100%
Population Normal (%) (Fibroblast [1]; [4]): 96%
Population Pyknosed Nuclei (%) (Fibroblast [1]; [4]): 2%
Population Tubulin-Different-Phenotype (%) (Fibroblast [1]; [4]): 10%
Total Cell Count (Fibroblast [1]; [4]): 95
Population Apoptotic (%) (Fibroblast [1]; [5]): 44%
Population Fragmented Nuclei (%) (Fibroblast [1]; [5]): 29%
Population Healthy Nuclei (%) (Fibroblast [1]; [5]): 42%
Population Hoechst High Intensity Objects (%) (Fibroblast [1]; [5]): 15%
Population Membrane Permeable-Phenotype (%) (Fibroblast [1]; [5]): 8%
Population Mitochondria Different-Phenotype (%) (Fibroblast [1]; [5]): 9%
Population Mitotic Cells (%) (Fibroblast [1]; [5]): 55%
Population Normal (%) (Fibroblast [1]; [5]): 84%
Population Pyknosed Nuclei (%) (Fibroblast [1]; [5]): 28%
Population Tubulin-Different-Phenotype (%) (Fibroblast [1]; [5]): 46%
Total Cell Count (Fibroblast [1]; [5]): 205
Population Apoptotic (%) (Fibroblast [1]; [6]): 52%
Population Fragmented Nuclei (%) (Fibroblast [1]; [6]): 39%
Population Healthy Nuclei (%) (Fibroblast [1]; [6]): 32%
Population Hoechst High Intensity Objects (%) (Fibroblast [1]; [6]): 10%
Population Membrane Permeable-Phenotype (%) (Fibroblast [1]; [6]): 9%
Population Mitochondria Different-Phenotype (%) (Fibroblast [1]; [6]): 22%
Population Mitotic Cells (%) (Fibroblast [1]; [6]): 47%
Population Normal (%) (Fibroblast [1]; [6]): 89%
Population Pyknosed Nuclei (%) (Fibroblast [1]; [6]): 27%
Population Tubulin-Different-Phenotype (%) (Fibroblast [1]; [6]): 27%
Total Cell Count (Fibroblast [1]; [6]): 76
Population Apoptotic (%) (Fibroblast [1]; [7]): 50%
Population Fragmented Nuclei (%) (Fibroblast [1]; [7]): 32%
Population Healthy Nuclei (%) (Fibroblast [1]; [7]): 55%
Population Hoechst High Intensity Objects (%) (Fibroblast [1]; [7]): 14%
Population Membrane Permeable-Phenotype (%) (Fibroblast [1]; [7]): 14%
Population Mitochondria Different-Phenotype (%) (Fibroblast [1]; [7]): 0%
Population Mitotic Cells (%) (Fibroblast [1]; [7]): 50%
Population Normal (%) (Fibroblast [1]; [7]): 85%
Population Pyknosed Nuclei (%) (Fibroblast [1]; [7]): 12%
Population Tubulin-Different-Phenotype (%) (Fibroblast [1]; [7]): 26%
Total Cell Count (Fibroblast [1]; [7]): 213
Population Apoptotic (%) (Fibroblast [1]; [8]): 42%
Population Fragmented Nuclei (%) (Fibroblast [1]; [8]): 8%
Population Healthy Nuclei (%) (Fibroblast [1]; [8]): 85%
Population Hoechst High Intensity Objects (%) (Fibroblast [1]; [8]): 2%
Population Membrane Permeable-Phenotype (%) (Fibroblast [1]; [8]): 5%
Population Mitochondria Different-Phenotype (%) (Fibroblast [1]; [8]): 10%
Population Mitotic Cells (%) (Fibroblast [1]; [8]): 57%
Population Normal (%) (Fibroblast [1]; [8]): 97%
Population Pyknosed Nuclei (%) (Fibroblast [1]; [8]): 6%
Population Tubulin-Different-Phenotype (%) (Fibroblast [1]; [8]): 12%
Total Cell Count (Fibroblast [1]; [8]): 114
Population Apoptotic (%) (Fibroblast [1]; [9]): 58%
Population Fragmented Nuclei (%) (Fibroblast [1]; [9]): 17%
Population Healthy Nuclei (%) (Fibroblast [1]; [9]): 52%
Population Hoechst High Intensity Objects (%) (Fibroblast [1]; [9]): 29%
Population Membrane Permeable-Phenotype (%) (Fibroblast [1]; [9]): 5%
Population Mitochondria Different-Phenotype (%) (Fibroblast [1]; [9]): 16%
Population Mitotic Cells (%) (Fibroblast [1]; [9]): 41%
Population Normal (%) (Fibroblast [1]; [9]): 70%
Population Pyknosed Nuclei (%) (Fibroblast [1]; [9]): 30%
Population Tubulin-Different-Phenotype (%) (Fibroblast [1]; [9]): 50%
Total Cell Count (Fibroblast [1]; [9]): 181
Population Apoptotic (%) (Fibroblast [1]; [10]): 92%
Population Fragmented Nuclei (%) (Fibroblast [1]; [10]): 50%
Population Healthy Nuclei (%) (Fibroblast [1]; [10]): 29%
Population Hoechst High Intensity Objects (%) (Fibroblast [1]; [10]): 18%
Population Membrane Permeable-Phenotype (%) (Fibroblast [1]; [10]): 26%
Population Mitochondria Different-Phenotype (%) (Fibroblast [1]; [10]): 26%
Population Mitotic Cells (%) (Fibroblast [1]; [10]): 7%
Population Normal (%) (Fibroblast [1]; [10]): 81%
Population Pyknosed Nuclei (%) (Fibroblast [1]; [10]): 20%
Population Tubulin-Different-Phenotype (%) (Fibroblast [1]; [10]): 26%
Total Cell Count (Fibroblast [1]; [10]): 80
Population Apoptotic (%) (Fibroblast [1]; [11]): 87%
Population Fragmented Nuclei (%) (Fibroblast [1]; [11]): 36%
Population Healthy Nuclei (%) (Fibroblast [1]; [11]): 59%
Population Hoechst High Intensity Objects (%) (Fibroblast [1]; [11]): 11%
Population Membrane Permeable-Phenotype (%) (Fibroblast [1]; [11]): 10%
Population Mitotic Cells (%) (Fibroblast [1]; [11]): 12%
Population Normal (%) (Fibroblast [1]; [11]): 88%
Population Pyknosed Nuclei (%) (Fibroblast [1]; [11]): 4%
Population Tubulin-Different-Phenotype (%) (Fibroblast [1]; [11]): 13%
Total Cell Count (Fibroblast [1]; [11]): 212
Population Apoptotic (%) (Fibroblast [1]; [12]): 100%
Population Fragmented Nuclei (%) (Fibroblast [1]; [12]): 21%
Population Healthy Nuclei (%) (Fibroblast [1]; [12]): 77%
Population Hoechst High Intensity Objects (%) (Fibroblast [1]; [12]): 10%
Population Membrane Permeable-Phenotype (%) (Fibroblast [1]; [12]): 16%
Population Mitochondria Different-Phenotype (%) (Fibroblast [1]; [12]): 0%
Population Mitotic Cells (%) (Fibroblast [1]; [12]): 0%
Population Normal (%) (Fibroblast [1]; [12]): 89%
Population Pyknosed Nuclei (%) (Fibroblast [1]; [12]): 0%
Population Tubulin-Different-Phenotype (%) (Fibroblast [1]; [12]): 21%
Total Cell Count (Fibroblast [1]; [12]): 114
Population Apoptotic (%) (Fibroblast [1]; [13]): 66%
Population Fragmented Nuclei (%) (Fibroblast [1]; [13]): 32%
Population Healthy Nuclei (%) (Fibroblast [1]; [13]): 43%
Population Hoechst High Intensity Objects (%) (Fibroblast [1]; [13]): 24%
Population Membrane Permeable-Phenotype (%) (Fibroblast [1]; [13]): 50%
Population Mitochondria Different-Phenotype (%) (Fibroblast [1]; [13]): 5%
Population Mitotic Cells (%) (Fibroblast [1]; [13]): 33%
Population Normal (%) (Fibroblast [1]; [13]): 75%
Population Pyknosed Nuclei (%) (Fibroblast [1]; [13]): 23%
Population Tubulin-Different-Phenotype (%) (Fibroblast [1]; [13]): 46%
Total Cell Count (Fibroblast [1]; [13]): 169
Population Apoptotic (%) (Fibroblast [1]; [14]): 100%
Population Fragmented Nuclei (%) (Fibroblast [1]; [14]): 50%
Population Healthy Nuclei (%) (Fibroblast [1]; [14]): 48%
Population Hoechst High Intensity Objects (%) (Fibroblast [1]; [14]): 17%
Population Membrane Permeable-Phenotype (%) (Fibroblast [1]; [14]): 14%
Population Mitochondria Different-Phenotype (%) (Fibroblast [1]; [14]): 1%
Population Mitotic Cells (%) (Fibroblast [1]; [14]): 0%
Population Normal (%) (Fibroblast [1]; [14]): 82%
Population Pyknosed Nuclei (%) (Fibroblast [1]; [14]): 1%
Population Tubulin-Different-Phenotype (%) (Fibroblast [1]; [14]): 43%
Total Cell Count (Fibroblast [1]; [14]): 236
Growth Rate (U2OS; [15]): 0
Growth Rate (U2OS; [16]): 0
Growth Rate (U2OS; [17]): 0
Growth Rate (U2OS; [18]): 0
Growth Rate (Fibroblast [2]; [15]): 0
Growth Rate (Fibroblast [2]; [16]): 0
Growth Rate (Fibroblast [2]; [17]): 0
Growth Rate (Fibroblast [2]; [18]): 0
